Here are results for one molecule from ChEMBL document CHEMBL4152390, “Discovery of the First-in-Class Dual Histone Deacetylase-Proteasome Inhibitor” (J Med Chem, 2018).

Active and inactive are the calls of the source. The rule behind the calls is not given here.

For test [1], the target named is T1, Protein deacetylase HDAC6 (Homo sapiens) (UniProt Q9UBN7).
T1 sequence (whole entry): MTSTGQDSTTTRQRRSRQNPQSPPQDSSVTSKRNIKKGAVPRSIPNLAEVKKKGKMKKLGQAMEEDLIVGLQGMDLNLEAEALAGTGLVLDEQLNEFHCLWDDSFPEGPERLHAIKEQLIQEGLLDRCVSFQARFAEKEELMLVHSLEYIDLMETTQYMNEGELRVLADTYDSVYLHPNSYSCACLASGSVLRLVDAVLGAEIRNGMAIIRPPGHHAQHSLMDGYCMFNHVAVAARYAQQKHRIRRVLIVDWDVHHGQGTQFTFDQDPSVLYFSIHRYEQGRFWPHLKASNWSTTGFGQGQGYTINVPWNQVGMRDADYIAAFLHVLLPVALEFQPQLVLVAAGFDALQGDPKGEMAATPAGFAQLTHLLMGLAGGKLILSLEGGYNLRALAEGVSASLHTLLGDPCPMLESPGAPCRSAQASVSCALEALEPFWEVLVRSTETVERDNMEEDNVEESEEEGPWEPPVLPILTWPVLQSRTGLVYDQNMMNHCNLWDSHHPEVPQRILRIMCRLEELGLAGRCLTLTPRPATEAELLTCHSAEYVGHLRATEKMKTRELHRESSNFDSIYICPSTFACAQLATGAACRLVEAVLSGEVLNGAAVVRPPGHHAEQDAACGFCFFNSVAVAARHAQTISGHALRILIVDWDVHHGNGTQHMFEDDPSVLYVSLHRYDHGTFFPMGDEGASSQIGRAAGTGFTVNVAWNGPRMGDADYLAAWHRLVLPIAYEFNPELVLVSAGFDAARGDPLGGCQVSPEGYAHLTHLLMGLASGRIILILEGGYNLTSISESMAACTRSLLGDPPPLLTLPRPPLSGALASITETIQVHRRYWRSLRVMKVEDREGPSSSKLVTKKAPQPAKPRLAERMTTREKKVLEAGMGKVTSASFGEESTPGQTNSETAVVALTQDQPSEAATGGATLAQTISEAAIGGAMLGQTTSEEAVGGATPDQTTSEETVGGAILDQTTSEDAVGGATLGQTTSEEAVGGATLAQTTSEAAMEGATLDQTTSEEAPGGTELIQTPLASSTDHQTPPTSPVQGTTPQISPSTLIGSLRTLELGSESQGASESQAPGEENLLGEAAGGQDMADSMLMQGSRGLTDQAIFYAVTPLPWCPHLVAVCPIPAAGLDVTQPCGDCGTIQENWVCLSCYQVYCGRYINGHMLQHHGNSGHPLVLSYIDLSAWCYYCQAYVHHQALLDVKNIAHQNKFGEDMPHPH
As to the kind of experiment: Inhibition of HDAC6 in imatinib-resistant human SUP-B15 cells assessed as increase in acetyl-alpha tubulin expression at 0.1 to 10 uM after 24 hrs by immunoblot assay. Format: cell-based. Put shortly: (§1)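 Cells exposed for 24 h at indicated concentrations; lysates immunoblotted for acetyl-α-tubulin, acetyl-histone H3, PARP, with GAPDH as loading control.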
In general terms: Immunoblotting shows a protein as a band on a membrane.

In test [2] the test system is SEM cells. Description: Inhibition of HDAC6/chymotrypsin-like activity of 20S proteasome in human SEM cells assessed as increase in phosphorylated JNK protein expression at 0.1 to 10 uM after 18 hrs by Western blot assay. Format: cell-based. Put shortly:
(§2)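 Cells treated 18 h at indicated concentrations; lysates analysed by western blot for heat shock (Grp94, HSP70, HSP40, HSP27), UPR (BIP, ATF4, ATF6, pJNK) and autophagy (LC3B, p62) proteins.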

Test [3] concerns SEM cells. As to the kind of experiment: Inhibition of HDAC6/chymotrypsin-like activity of 20S proteasome in human SEM cells assessed as increase in cleaved PARP expression at 0.1 to 10 uM after 24 hrs by immunoblot assay. Type of test: cell-based. The gist of the method: as §1
Test [4] addresses T1, Protein deacetylase HDAC6 (Homo sapiens). As to the kind of experiment: Inhibition of HDAC6 in human HL60 cells assessed as increase in acetyl-alpha tubulin expression at 0.1 to 10 uM after 24 hrs by immunoblot assay. Type of test: cell-based. The gist of the method:
as §1

The nature of test [5]: Cytotoxicity against human BCP-ALL cells derived from patient 3 after 72 hrs by CellTiter-Glo luminescent cell viability assay. Format: functional, cell-based.
The target in test [6] is T1, Protein deacetylase HDAC6 (Homo sapiens). Description: Inhibition of HDAC6 in human SEM cells assessed as increase in acetyl-alpha tubulin expression at 0.1 to 10 uM after 24 hrs by immunoblot assay. Format: cell-based. Put shortly:
as §1

Test [7] relates to SEM cells. As to the kind of experiment: Induction of apoptosis in human SEM cells assessed as increase in caspase 3/7 activity at IC50 after 48 hrs by glo assay relative to control. Type of test: functional. Put shortly:
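Cells treated at IC50 or 2x IC50 for 48 h; caspase-3/7 activity read by luminescence after cleavage of a DEVD-containing luminogenic substrate.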

The target in test [8] is Histone deacetylase 3/Nuclear receptor corepressor 2 (HDAC3/NCoR2) (Homo sapiens, UniProt O15379). Format: ADME, cell-based.
In test [9] the target is T2, Proteasome component C5 (Homo sapiens) (UniProt P20618).
T2 sequence (whole entry): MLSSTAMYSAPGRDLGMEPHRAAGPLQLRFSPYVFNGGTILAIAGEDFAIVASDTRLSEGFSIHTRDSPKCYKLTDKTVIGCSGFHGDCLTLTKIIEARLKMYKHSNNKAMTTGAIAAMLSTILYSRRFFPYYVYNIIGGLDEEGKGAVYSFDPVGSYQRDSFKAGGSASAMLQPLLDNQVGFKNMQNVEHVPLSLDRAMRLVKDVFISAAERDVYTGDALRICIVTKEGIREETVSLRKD
Description: Inhibition of caspase-like activity of 20S proteasome in human SEM cells at 4 nM to 25 uM using Z-nLPnLD-aminoluciferin as substrate after 2 hrs by proteasome-Glo assay. Type of test: cell-based.

Test [10] concerns SEM cells. Description: Inhibition of HDAC6/chymotrypsin-like activity of 20S proteasome in human SEM cells assessed as increase in HSP40 protein expression at 0.1 to 10 uM after 18 hrs by Western blot assay. Type of test: cell-based. Put shortly: as §2
Test [11] addresses Proteasome Macropain subunit (Homo sapiens) (UniProt P49721). As to the kind of experiment: Inhibition of trypsin-like activity of 20S proteasome in human imatinib-resistant SUP-B15 cells at 4 nM to 25 uM using Z-LRR-aminoluciferin as substrate after 2 hrs by proteasome-Glo assay. Type of test: cell-based.
For a further test, the system named is PBMC. As to the kind of experiment: cells. Type of test: ADME, cell-based. Conditions: Homo sapiens, 72 h.
The subject of test [12] is SEM cells. As to the kind of experiment: Inhibition of HDAC6/chymotrypsin-like activity of 20S proteasome in human SEM cells assessed as increase in Grp94 protein expression at 0.1 to 10 uM after 18 hrs by Western blot assay. Type of test: cell-based. The gist of the method: as §2
In test [13] the target is T2, Proteasome component C5 (Homo sapiens). Description: Inhibition of caspase-like activity of 20S proteasome in imatinib-resistant human SUP-B15 cells at 4 nM to 25 uM using Z-nLPnLD-aminoluciferin as substrate after 2 hrs by proteasome-Glo assay. Format: cell-based.
For the next test, the system named is KCL-22. As to the kind of experiment: Cytotoxicity against human KCL22 cells after 72 hrs by CellTiter-Glo luminescent cell viability assay. The following applies: KCL-22, 72 h. Format: functional, cell-based. The gist of the method:
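Inhibitors dispensed in increasing concentrations (50 nM–25 μM) and cells exposed 72 h. Viability read by ATP-dependent luminescence (CellTiter-Glo). Raw data normalized to controls. IC50 obtained by sigmoid dose–response fit with non-linear regression.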

Proteasome Macropain subunit (Homo sapiens), sequence (P49721 whole entry): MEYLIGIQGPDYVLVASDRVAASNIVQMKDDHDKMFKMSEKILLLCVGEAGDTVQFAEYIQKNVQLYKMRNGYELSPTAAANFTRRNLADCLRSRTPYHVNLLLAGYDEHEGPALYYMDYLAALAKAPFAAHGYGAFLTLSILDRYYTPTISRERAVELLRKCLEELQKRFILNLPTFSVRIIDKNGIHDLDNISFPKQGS
Histone deacetylase 3/Nuclear receptor corepressor 2 (HDAC3/NCoR2), sequence (O15379 whole entry): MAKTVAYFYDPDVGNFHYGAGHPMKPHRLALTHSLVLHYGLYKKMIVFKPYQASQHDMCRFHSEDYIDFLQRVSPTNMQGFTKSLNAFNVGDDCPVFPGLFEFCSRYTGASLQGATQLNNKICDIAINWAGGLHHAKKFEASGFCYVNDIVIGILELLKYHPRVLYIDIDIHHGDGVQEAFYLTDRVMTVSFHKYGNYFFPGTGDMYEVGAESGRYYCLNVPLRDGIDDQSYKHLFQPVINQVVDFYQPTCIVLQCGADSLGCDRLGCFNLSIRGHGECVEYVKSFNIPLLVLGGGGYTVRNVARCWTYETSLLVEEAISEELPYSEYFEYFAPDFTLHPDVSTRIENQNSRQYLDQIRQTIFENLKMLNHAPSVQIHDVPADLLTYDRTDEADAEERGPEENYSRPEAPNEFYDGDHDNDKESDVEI
Histone deacetylase 3/Nuclear receptor corepressor 2 (HDAC3/NCoR2), sequence (Q9Y618 whole entry, further chain): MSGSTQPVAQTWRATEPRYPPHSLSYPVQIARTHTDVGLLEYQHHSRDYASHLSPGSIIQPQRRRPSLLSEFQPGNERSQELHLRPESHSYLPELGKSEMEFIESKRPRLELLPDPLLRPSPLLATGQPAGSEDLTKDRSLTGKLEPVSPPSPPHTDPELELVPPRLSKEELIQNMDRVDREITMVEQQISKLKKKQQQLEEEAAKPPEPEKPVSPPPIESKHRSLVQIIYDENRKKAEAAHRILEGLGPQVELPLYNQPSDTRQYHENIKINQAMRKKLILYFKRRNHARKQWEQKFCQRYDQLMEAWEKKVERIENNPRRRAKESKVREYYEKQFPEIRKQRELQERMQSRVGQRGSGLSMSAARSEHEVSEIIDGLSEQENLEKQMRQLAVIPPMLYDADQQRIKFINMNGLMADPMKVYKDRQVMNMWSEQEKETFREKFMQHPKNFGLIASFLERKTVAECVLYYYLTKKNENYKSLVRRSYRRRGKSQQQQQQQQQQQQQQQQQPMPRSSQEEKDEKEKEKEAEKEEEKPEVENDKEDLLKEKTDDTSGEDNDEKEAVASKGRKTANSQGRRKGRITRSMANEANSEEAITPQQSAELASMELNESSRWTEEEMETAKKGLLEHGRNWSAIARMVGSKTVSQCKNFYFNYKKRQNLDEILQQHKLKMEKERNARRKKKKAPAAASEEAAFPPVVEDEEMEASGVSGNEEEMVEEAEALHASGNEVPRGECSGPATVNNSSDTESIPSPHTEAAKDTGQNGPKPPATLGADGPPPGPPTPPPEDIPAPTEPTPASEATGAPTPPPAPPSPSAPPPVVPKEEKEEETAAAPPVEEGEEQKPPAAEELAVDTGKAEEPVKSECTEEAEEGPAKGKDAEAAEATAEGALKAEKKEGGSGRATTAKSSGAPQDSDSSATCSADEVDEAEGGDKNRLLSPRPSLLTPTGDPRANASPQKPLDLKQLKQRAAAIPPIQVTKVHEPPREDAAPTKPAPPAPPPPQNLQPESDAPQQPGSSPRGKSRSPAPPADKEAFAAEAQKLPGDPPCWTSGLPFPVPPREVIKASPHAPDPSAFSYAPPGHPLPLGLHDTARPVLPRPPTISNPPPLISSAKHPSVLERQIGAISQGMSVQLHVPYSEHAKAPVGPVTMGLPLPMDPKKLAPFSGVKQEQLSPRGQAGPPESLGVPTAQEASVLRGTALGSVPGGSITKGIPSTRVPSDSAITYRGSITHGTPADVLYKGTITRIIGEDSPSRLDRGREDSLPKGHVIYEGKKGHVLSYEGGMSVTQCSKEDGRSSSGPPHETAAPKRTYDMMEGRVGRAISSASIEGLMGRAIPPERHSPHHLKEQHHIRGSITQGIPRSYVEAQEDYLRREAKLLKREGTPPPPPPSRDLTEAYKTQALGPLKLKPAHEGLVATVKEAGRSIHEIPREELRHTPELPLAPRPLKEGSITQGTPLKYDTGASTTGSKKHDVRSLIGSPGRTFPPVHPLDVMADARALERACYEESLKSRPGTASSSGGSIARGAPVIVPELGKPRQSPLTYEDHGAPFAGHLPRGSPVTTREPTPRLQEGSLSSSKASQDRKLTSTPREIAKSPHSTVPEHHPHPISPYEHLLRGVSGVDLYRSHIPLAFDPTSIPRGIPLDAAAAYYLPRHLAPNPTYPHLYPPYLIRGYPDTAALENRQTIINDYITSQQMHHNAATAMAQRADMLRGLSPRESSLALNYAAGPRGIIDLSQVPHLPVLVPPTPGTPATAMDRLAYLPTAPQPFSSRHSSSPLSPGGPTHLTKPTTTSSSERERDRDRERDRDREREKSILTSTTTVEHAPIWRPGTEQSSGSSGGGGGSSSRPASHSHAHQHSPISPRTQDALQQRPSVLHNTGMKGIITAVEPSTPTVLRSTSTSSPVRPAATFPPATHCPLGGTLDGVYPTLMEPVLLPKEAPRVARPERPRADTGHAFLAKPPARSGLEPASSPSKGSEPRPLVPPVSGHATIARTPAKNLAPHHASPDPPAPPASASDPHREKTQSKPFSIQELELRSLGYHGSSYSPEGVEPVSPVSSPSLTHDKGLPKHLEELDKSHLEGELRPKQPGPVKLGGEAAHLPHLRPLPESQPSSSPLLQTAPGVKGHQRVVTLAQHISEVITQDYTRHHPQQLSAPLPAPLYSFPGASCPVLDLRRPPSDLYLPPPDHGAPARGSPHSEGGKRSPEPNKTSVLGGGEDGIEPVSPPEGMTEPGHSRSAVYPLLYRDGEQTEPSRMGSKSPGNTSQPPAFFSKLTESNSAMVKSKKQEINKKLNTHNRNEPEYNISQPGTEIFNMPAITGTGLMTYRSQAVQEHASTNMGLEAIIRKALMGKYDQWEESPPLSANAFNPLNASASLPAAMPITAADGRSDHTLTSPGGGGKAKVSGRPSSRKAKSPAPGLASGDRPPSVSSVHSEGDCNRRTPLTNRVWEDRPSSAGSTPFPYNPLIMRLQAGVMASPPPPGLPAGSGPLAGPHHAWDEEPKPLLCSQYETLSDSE

Regarding `C[C@H](NC(=O)[C@H](CC(=O)NCC(C)(C)C)NC(=O)c1ccc(C(=O)NO)cc1)C(=O)NCc1ccccc1`, the inhibition result (in test [1]; with SEM cells [2]; with SEM cells [3]; in test [4]; in test [6]; with SEM cells [10]) was “Active” throughout. In addition, the inhibition result in the test on SEM cells [12] is “Active”. In addition, the IC50 – broadly, the concentration at which inhibition is half-maximal – in test [5] was 5.23 µM; in test [8], 15 µM; in the test with PBMC, above 25 µM; in the test with KCL-22, 3.14 µM. For the same molecule, in the test on SEM cells [7], the “fold change (FC)” value came to 6. The inhibition entry in test [9], in [11] and in test [13] was “inactive” throughout.
